Holding throughout (assay type): ADME, Microsome
Data set [1] is described as follows: Elimination rate constant in human liver microsomes at 1 uM preincubated for 3 mins followed by NADPH addition and measured up to 60 mins by LC-MS/MS analysis. The following applies: time <=63 min. The method in brief:
(§1)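 Mixed-gender human liver microsomes with test article at 1 µM final. Testosterone (5 µM) run separately as control. Mixture without cofactor equilibrated 3 min at 37 °C in a shaking water bath, then started with cofactor. Aliquots taken at 0, 10, 20, 30 and 60 min. CLint = k/P, where k is the elimination rate constant and P is the incubation protein concentration.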
Background: Liver microsomes are a subcellular fraction often used to study metabolism.

A short description of data set [2]: Half life in human liver microsomes at 1 uM preincubated for 3 mins followed by NADPH addition and measured up to 60 mins by LC-MS/MS analysis. As to conditions: time <=63 min. The gist of the method: as §1
Data set [3] can be described thus: Intrinsic clearance in human liver microsomes at 1 uM preincubated for 3 mins followed by NADPH addition and measured up to 60 mins by LC-MS/MS analysis. The following applies: 1 h, time <=63 min. The method in brief:
as §1

Experimental findings from ChEMBL document CHEMBL4680220, “Synthesis and biological evaluation of acridine-based histone deacetylase inhibitors as multitarget agents against Alzheimer's disease” (Eur J Med Chem, 2020) are described below.

What is called half-life is the time in which the quantity being followed falls by half. The low end stands for rapid decline, the high end for slow decline. In turn, `C[C@]12CC[C@H]3[C@@H](CCC4=CC(=O)CC[C@@]43C)[C@@H]1CC[C@@H]2O` [TESTOSTERONE] showed a k el at 1 h, 1 µM in data set [1] of 0.00045 s⁻¹. Further, in data set [2], the half-life at 1 µM turned out to be 25.7 min. Besides, in data set [3], the CLint came out at 54 µL/min/mg.
